# System: U2OS
# Experiment: Multiplex assay against U2OS
# Assay type: toxicity, cell-based
# Conditions: human
# Summary of the method: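 Cells were classed with CellPathfinder machine-learning gating, first as Hoechst high-intensity objects or normal cells, then (normal cells) as healthy, pyknosed or fragmented nuclei, and finally (pyknosed cells) as mitotic or apoptotic. Staining of live cells at seeding used Hoechst33342, BioTracker Green Microtubule Cytoskeleton Dye, MitoTracker Red and Annexin V Alexa Fluor 680, with imaging on a CQ1 microscope at 37°C and 5% CO2 after compound addition. Tubulin, mitochondrial-mass and membrane-permeability phenotypes are per cents of healthy-nucleus cells.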
# [1] = 12 h, 1 µM, compound concentration 1 uM, replicate 1
# [2] = 12 h, 1 µM, compound concentration 1 uM, replicate 2
# [3] = 12 h, 10 µM, compound concentration 10 uM, replicate 1
# [4] = 12 h, 10 µM, compound concentration 10 uM, replicate 2
# [5] = 24 h, 1 µM, compound concentration 1 uM, replicate 1
# [6] = 24 h, 1 µM, compound concentration 1 uM, replicate 2
# [7] = 24 h, 10 µM, compound concentration 10 uM, replicate 1
# [8] = 24 h, 10 µM, compound concentration 10 uM, replicate 2
# [9] = 48 h, 1 µM, compound concentration 1 uM, replicate 1
# [10] = 48 h, 1 µM, compound concentration 1 uM, replicate 2
# [11] = 48 h, 10 µM, compound concentration 10 uM, replicate 1
# [12] = 48 h, 10 µM, compound concentration 10 uM, replicate 2
structure (smiles),measurement,setting,value
C[C@]12CC[C@@H]3c4ccc(O)cc4CC[C@H]3[C@@H]1CC[C@@H]2O [ESTRADIOL],Population Apoptotic (%),[1],11%
same,Population Fragmented Nuclei (%),[1],8%
same,Population Healthy Nuclei (%),[1],82%
same,Population Hoechst High Intensity Objects (%),[1],7%
same,Population Membrane Permeable-Phenotype (%),[1],10%
same,Population Mitochondria Different-Phenotype (%),[1],9%
same,Population Mitotic Cells (%),[1],88%
same,Population Normal (%),[1],92%
same,Population Pyknosed Nuclei (%),[1],8%
same,Population Tubulin-Different-Phenotype (%),[1],12%
same,Total Cell Count,[1],138
same,Population Apoptotic (%),[2],50%
same,Population Healthy Nuclei (%),[2],86%
same,Population Hoechst High Intensity Objects (%),[2],5%
same,Population Membrane Permeable-Phenotype (%),[2],4%
same,Population Mitochondria Different-Phenotype (%),[2],8%
same,Population Mitotic Cells (%),[2],50%
same,Population Normal (%),[2],94%
same,Population Pyknosed Nuclei (%),[2],5%
same,Population Tubulin-Different-Phenotype (%),[2],14%
same,Total Cell Count,[2],80
same,Population Apoptotic (%),[3],30%
same,Population Fragmented Nuclei (%),[3],5%
same,Population Healthy Nuclei (%),[3],82%
same,Population Hoechst High Intensity Objects (%),[3],4%
same,Population Membrane Permeable-Phenotype (%),[3],6%
same,Population Mitochondria Different-Phenotype (%),[3],7%
same,Population Mitotic Cells (%),[3],70%
same,Population Normal (%),[3],95%
same,Population Pyknosed Nuclei (%),[3],11%
same,Population Tubulin-Different-Phenotype (%),[3],14%
same,Total Cell Count,[3],113
same,Population Apoptotic (%),[4],25%
same,Population Fragmented Nuclei (%),[4],9%
same,Population Healthy Nuclei (%),[4],77%
same,Population Hoechst High Intensity Objects (%),[4],8%
same,Population Membrane Permeable-Phenotype (%),[4],4%
same,Population Mitochondria Different-Phenotype (%),[4],12%
same,Population Mitotic Cells (%),[4],75%
same,Population Normal (%),[4],91%
same,Population Pyknosed Nuclei (%),[4],12%
same,Population Tubulin-Different-Phenotype (%),[4],25%
same,Total Cell Count,[4],76
same,Population Apoptotic (%),[5],0%
same,Population Fragmented Nuclei (%),[5],7%
same,Population Healthy Nuclei (%),[5],87%
same,Population Hoechst High Intensity Objects (%),[5],5%
same,Population Membrane Permeable-Phenotype (%),[5],6%
same,Population Mitochondria Different-Phenotype (%),[5],6%
same,Population Mitotic Cells (%),[5],100%
same,Population Normal (%),[5],94%
same,Population Pyknosed Nuclei (%),[5],5%
same,Population Tubulin-Different-Phenotype (%),[5],15%
same,Total Cell Count,[5],140
same,Population Apoptotic (%),[6],50%
same,Population Fragmented Nuclei (%),[6],4%
same,Population Healthy Nuclei (%),[6],89%
same,Population Hoechst High Intensity Objects (%),[6],3%
same,Population Membrane Permeable-Phenotype (%),[6],4%
same,Population Mitochondria Different-Phenotype (%),[6],9%
same,Population Mitotic Cells (%),[6],50%
same,Population Normal (%),[6],96%
same,Population Pyknosed Nuclei (%),[6],6%
same,Population Tubulin-Different-Phenotype (%),[6],14%
same,Total Cell Count,[6],82
same,Population Apoptotic (%),[7],21%
same,Population Fragmented Nuclei (%),[7],7%
same,Population Healthy Nuclei (%),[7],79%
same,Population Membrane Permeable-Phenotype (%),[7],2%
same,Population Mitotic Cells (%),[7],78%
same,Population Pyknosed Nuclei (%),[7],12%
same,Population Tubulin-Different-Phenotype (%),[7],12%
same,Total Cell Count,[7],140
same,Population Apoptotic (%),[8],30%
same,Population Fragmented Nuclei (%),[8],18%
same,Population Healthy Nuclei (%),[8],68%
same,Population Hoechst High Intensity Objects (%),[8],3%
same,Population Membrane Permeable-Phenotype (%),[8],5%
same,Population Mitochondria Different-Phenotype (%),[8],11%
same,Population Mitotic Cells (%),[8],70%
same,Population Normal (%),[8],96%
same,Population Pyknosed Nuclei (%),[8],13%
same,Population Tubulin-Different-Phenotype (%),[8],43%
same,Population Apoptotic (%),[9],31%
same,Population Hoechst High Intensity Objects (%),[9],1%
same,Population Membrane Permeable-Phenotype (%),[9],2%
same,Population Mitotic Cells (%),[9],68%
same,Population Normal (%),[9],98%
same,Population Tubulin-Different-Phenotype (%),[9],15%
same,Total Cell Count,[9],138
same,Population Apoptotic (%),[10],18%
same,Population Fragmented Nuclei (%),[10],5%
same,Population Healthy Nuclei (%),[10],86%
same,Population Hoechst High Intensity Objects (%),[10],2%
same,Population Membrane Permeable-Phenotype (%),[10],12%
same,Population Mitochondria Different-Phenotype (%),[10],14%
same,Population Mitotic Cells (%),[10],81%
same,Population Normal (%),[10],97%
same,Population Pyknosed Nuclei (%),[10],7%
same,Population Tubulin-Different-Phenotype (%),[10],17%
same,Total Cell Count,[10],90
same,Population Apoptotic (%),[11],34%
same,Population Fragmented Nuclei (%),[11],8%
same,Population Healthy Nuclei (%),[11],81%
same,Population Membrane Permeable-Phenotype (%),[11],2%
same,Population Mitochondria Different-Phenotype (%),[11],19%
same,Population Mitotic Cells (%),[11],65%
same,Population Tubulin-Different-Phenotype (%),[11],12%
same,Population Apoptotic (%),[12],72%
same,Population Fragmented Nuclei (%),[12],13%
same,Population Healthy Nuclei (%),[12],76%
same,Population Hoechst High Intensity Objects (%),[12],2%
same,Population Membrane Permeable-Phenotype (%),[12],17%
same,Population Mitochondria Different-Phenotype (%),[12],13%
same,Population Mitotic Cells (%),[12],27%
same,Population Normal (%),[12],97%
same,Population Pyknosed Nuclei (%),[12],10%
same,Population Tubulin-Different-Phenotype (%),[12],57%
same,Total Cell Count,[12],157
CC(C)c1noc(N2CCC(COc3ccc(-c4ccc(S(C)(=O)=O)cc4)nc3)CC2)n1 [GSK-1292263],Population Apoptotic (%),[1],58%
same,Population Fragmented Nuclei (%),[1],25%
same,Population Healthy Nuclei (%),[1],64%
same,Population Hoechst High Intensity Objects (%),[1],17%
same,Population Membrane Permeable-Phenotype (%),[1],5%
same,Population Mitochondria Different-Phenotype (%),[1],10%
same,Population Mitotic Cells (%),[1],41%
same,Population Normal (%),[1],82%
same,Population Pyknosed Nuclei (%),[1],10%
same,Population Tubulin-Different-Phenotype (%),[1],10%
same,Total Cell Count,[1],304
same,Population Apoptotic (%),[2],50%
same,Population Fragmented Nuclei (%),[2],12%
same,Population Healthy Nuclei (%),[2],85%
same,Population Hoechst High Intensity Objects (%),[2],2%
same,Population Membrane Permeable-Phenotype (%),[2],3%
same,Population Mitochondria Different-Phenotype (%),[2],4%
same,Population Mitotic Cells (%),[2],50%
same,Population Normal (%),[2],97%
same,Population Pyknosed Nuclei (%),[2],2%
same,Population Tubulin-Different-Phenotype (%),[2],9%
same,Total Cell Count,[2],89
same,Population Apoptotic (%),[3],54%
same,Population Fragmented Nuclei (%),[3],16%
same,Population Healthy Nuclei (%),[3],67%
same,Population Hoechst High Intensity Objects (%),[3],7%
same,Population Membrane Permeable-Phenotype (%),[3],12%
same,Population Mitochondria Different-Phenotype (%),[3],18%
same,Population Mitotic Cells (%),[3],45%
same,Population Normal (%),[3],92%
same,Population Pyknosed Nuclei (%),[3],15%
same,Population Tubulin-Different-Phenotype (%),[3],33%
same,Total Cell Count,[3],141
same,Population Apoptotic (%),[4],42%
same,Population Fragmented Nuclei (%),[4],5%
same,Population Healthy Nuclei (%),[4],83%
same,Population Hoechst High Intensity Objects (%),[4],5%
same,Population Membrane Permeable-Phenotype (%),[4],3%
same,Population Mitochondria Different-Phenotype (%),[4],10%
same,Population Mitotic Cells (%),[4],57%
same,Population Normal (%),[4],94%
same,Population Pyknosed Nuclei (%),[4],10%
same,Population Tubulin-Different-Phenotype (%),[4],15%
same,Total Cell Count,[4],76
same,Population Apoptotic (%),[5],50%
same,Population Fragmented Nuclei (%),[5],17%
same,Population Healthy Nuclei (%),[5],73%
same,Population Hoechst High Intensity Objects (%),[5],15%
same,Population Membrane Permeable-Phenotype (%),[5],5%
same,Population Mitochondria Different-Phenotype (%),[5],11%
same,Population Mitotic Cells (%),[5],50%
same,Population Normal (%),[5],84%
same,Population Pyknosed Nuclei (%),[5],8%
same,Population Tubulin-Different-Phenotype (%),[5],5%
same,Total Cell Count,[5],334
same,Population Apoptotic (%),[6],0%
same,Population Fragmented Nuclei (%),[6],14%
same,Population Healthy Nuclei (%),[6],83%
same,Population Hoechst High Intensity Objects (%),[6],2%
same,Population Membrane Permeable-Phenotype (%),[6],2%
same,Population Mitochondria Different-Phenotype (%),[6],10%
same,Population Mitotic Cells (%),[6],100%
same,Population Normal (%),[6],97%
same,Population Pyknosed Nuclei (%),[6],2%
same,Population Tubulin-Different-Phenotype (%),[6],13%
same,Total Cell Count,[6],103
same,Population Apoptotic (%),[7],40%
same,Population Fragmented Nuclei (%),[7],20%
same,Population Healthy Nuclei (%),[7],67%
same,Population Hoechst High Intensity Objects (%),[7],7%
same,Population Membrane Permeable-Phenotype (%),[7],9%
same,Population Mitochondria Different-Phenotype (%),[7],14%
same,Population Mitotic Cells (%),[7],60%
same,Population Normal (%),[7],92%
same,Population Pyknosed Nuclei (%),[7],12%
same,Population Tubulin-Different-Phenotype (%),[7],14%
same,Total Cell Count,[7],168
same,Population Apoptotic (%),[8],36%
same,Population Fragmented Nuclei (%),[8],7%
same,Population Healthy Nuclei (%),[8],79%
same,Population Hoechst High Intensity Objects (%),[8],4%
same,Population Membrane Permeable-Phenotype (%),[8],7%
same,Population Mitochondria Different-Phenotype (%),[8],12%
same,Population Mitotic Cells (%),[8],63%
same,Population Normal (%),[8],95%
same,Population Pyknosed Nuclei (%),[8],13%
same,Population Tubulin-Different-Phenotype (%),[8],7%
same,Total Cell Count,[8],91
same,Population Apoptotic (%),[9],42%
same,Population Healthy Nuclei (%),[9],79%
same,Population Hoechst High Intensity Objects (%),[9],9%
same,Population Membrane Permeable-Phenotype (%),[9],2%
same,Population Mitochondria Different-Phenotype (%),[9],12%
same,Population Mitotic Cells (%),[9],57%
same,Population Normal (%),[9],90%
same,Population Pyknosed Nuclei (%),[9],9%
same,Population Tubulin-Different-Phenotype (%),[9],8%
same,Total Cell Count,[9],406
same,Population Apoptotic (%),[10],25%
same,Population Fragmented Nuclei (%),[10],11%
same,Population Healthy Nuclei (%),[10],85%
same,Population Hoechst High Intensity Objects (%),[10],0%
same,Population Membrane Permeable-Phenotype (%),[10],4%
same,Population Mitochondria Different-Phenotype (%),[10],13%
same,Population Mitotic Cells (%),[10],75%
same,Population Normal (%),[10],100%
same,Population Pyknosed Nuclei (%),[10],3%
same,Population Tubulin-Different-Phenotype (%),[10],12%
same,Total Cell Count,[10],136
same,Population Apoptotic (%),[11],60%
same,Population Fragmented Nuclei (%),[11],14%
same,Population Healthy Nuclei (%),[11],76%
same,Population Hoechst High Intensity Objects (%),[11],8%
same,Population Mitotic Cells (%),[11],40%
same,Population Normal (%),[11],91%
same,Population Pyknosed Nuclei (%),[11],9%
same,Population Tubulin-Different-Phenotype (%),[11],9%
same,Total Cell Count,[11],231
same,Population Apoptotic (%),[12],23%
same,Population Fragmented Nuclei (%),[12],5%
same,Population Healthy Nuclei (%),[12],80%
same,Population Hoechst High Intensity Objects (%),[12],2%
same,Population Membrane Permeable-Phenotype (%),[12],6%
same,Population Mitochondria Different-Phenotype (%),[12],13%
same,Population Mitotic Cells (%),[12],76%
same,Population Normal (%),[12],97%
same,Population Pyknosed Nuclei (%),[12],14%
same,Population Tubulin-Different-Phenotype (%),[12],7%
same,Total Cell Count,[12],130

# — ChEMBL document CHEMBL4689842, “EUbOPEN Chemogenomics Library wave 1” (2021)
